# From ChEMBL document CHEMBL1131229, “Synthesis, rotamer orientation, and calcium channel modulation activities of alkyl and 2-phenethyl 1,4-dihydro-2,6-dimethyl-3-nitro-4-(3- or 6-substituted-2-pyridyl)-5-pyridinecarboxylates” (J Med Chem, 1998)
# Experiments:
# Cavia porcellus [1] = organism: Cavia porcellus; test: Percent decrease in tonic contractile response in guinea pig ileal longitudinal smooth muscle.; format: functional; conditions: Muscle tissue
# Procedure, shortened: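 Guinea pig ileum longitudinal smooth muscle, tonic (slow) contraction evoked by carbachol at 1.6 × 10^-7 M (muscarinic, Ca²⁺-dependent). Test compound applied over a dose range. Concentration giving 50% inhibition (IC50 ± SEM, n = 3-18) read graphically from the dose-response curve.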
# Cavia porcellus [2] = organism: Cavia porcellus; test: Calcium channel agonist activity as percent increase in tonic contractile response in guinea pig left atrium; format: functional; conditions: Cardiac atrium
# Procedure, shortened: (§1)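 Racemic test compounds on isolated guinea pig left atrium, scored as positive inotropic (contractile) response. Dose-response curves constructed. EC50 (± SEM) taken graphically as the molar concentration producing 50% of the maximum contractile increase; number of experiments reported.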
# Cavia porcellus [3] = organism: Cavia porcellus; test: Calcium channel agonist activity as percent increase in tonic contractile response in guinea pig left atrium, Weak antagonist; format: functional, Cardiac atrium
# Cavia porcellus [4] = organism: Cavia porcellus; test: Calcium channel agonist activity as percent increase in tonic contractile response in guinea pig left atrium, Weak agonist; format: functional, Cardiac atrium; procedure, shortened: as §1
IC50 (Cavia porcellus [1]) [µM],SMILES,other results
4.74,CC1=NC(C)=C([N+](=O)[O-])C(c2cccc([N+](=O)[O-])n2)/C1=C(/O)OCCc1ccccc1 (centres undefined),
77.7,CC1=NC(C)=C([N+](=O)[O-])C(c2ncccc2[N+](=O)[O-])/C1=C(/O)OCCc1ccccc1 (centres undefined),
17.2,CCO/C(O)=C1/C(C)=NC(C)=C([N+](=O)[O-])C1c1cccc(C)n1 (centres undefined),EC50 (Cavia porcellus [2]): 12.3 µM
5.17,CC1=NC(C)=C([N+](=O)[O-])C(c2ncccc2Cl)/C1=C(/O)OCCc1ccccc1 (centres undefined),
2.82,CC1=NC(C)=C([N+](=O)[O-])C(c2ncccc2C)/C1=C(/O)OC(C)C (centres undefined),EC50 (Cavia porcellus [2]): 9.97 µM
1.41,CC1=NC(C)=C([N+](=O)[O-])C(c2cccc(C(F)(F)F)n2)/C1=C(/O)OCCc1ccccc1 (centres undefined),
8.38,CC1=NC(C)=C([N+](=O)[O-])C(c2cccc(-c3ccccc3)n2)/C1=C(/O)OCCc1ccccc1 (centres undefined),
1.51,CC1=NC(C)=C([N+](=O)[O-])C(c2cccc(Cl)n2)/C1=C(/O)OCCc1ccccc1 (centres undefined),
0.639,CC1=NC(C)=C([N+](=O)[O-])C(c2ccccn2)/C1=C(/O)OCCc1ccccc1 (centres undefined),
> 59.8,CC1=NC(C)=C([N+](=O)[O-])C(c2ncccc2C(F)(F)F)/C1=C(/O)OCCc1ccccc1 (centres undefined),
9.98,CC1=NC(C)=C([N+](=O)[O-])C(c2cccc(C)n2)/C1=C(/O)OCCc1ccccc1 (centres undefined),
3.77,CC1=NC(C)=C([N+](=O)[O-])C(c2ncccc2[N+](=O)[O-])/C1=C(/O)OC(C)C (centres undefined),EC50 (Cavia porcellus [3]): Partial antagonist
5.43,CC1=NC(C)=C([N+](=O)[O-])C(c2ncccc2C)/C1=C(/O)OCCc1ccccc1 (centres undefined),
25.1,CC1=NC(C)=C([N+](=O)[O-])C(c2cccc(C)n2)/C1=C(/O)OC(C)C (centres undefined),EC50 (Cavia porcellus [2]): 1.81 µM
16.7,CC1=NC(C)=C([N+](=O)[O-])C(c2cccc(Cl)n2)/C1=C(/O)OC(C)C (centres undefined),EC50 (Cavia porcellus [2]): 5.96 µM
2.29,CO/C(O)=C1/C(C)=NC(C)=C([N+](=O)[O-])C1c1cccc(C)n1 (centres undefined),EC50 (Cavia porcellus [4]): Partial agonist
3.35,CC1=NC(C)=C([N+](=O)[O-])C(c2ncccc2-c2ccccc2)/C1=C(/O)OCCc1ccccc1 (centres undefined),

SMILES,IC50 (Cavia porcellus [1]) [µM],other results
COC(=O)C1=C(C)NC(C)=C(C(=O)OC)C1c1ccccc1[N+](=O)[O-] [NIFEDIPINE],0.014,
